Legend:
[1] = test system: M21; test: Antiproliferative activity against human M21 cells after 48 hrs by SRB assay; assay type: functional, cell-based; settings: M21, 48 h
Procedure, shortened: (§1)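 Cells grown in DMEM with 5% FBS at 37 C; seeded per well at 2.5 x 10^3 (HT-1080), 4.0 x 10^3 (HT-29), 3.0 x 10^3 (M21) or 2.5 x 10^3 (MCF7). Drugs from 40 mM DMSO stock, serial dilutions, final 100 µM to 78 nM, DMSO <0.5%.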

[2] = test system: HT-1080; test: Antiproliferative activity against human HT1080 cells after 48 hrs by SRB assay; assay type: functional, cell-based; settings: HT-1080, 48 h; procedure, shortened: as §1
[3] = test system: M21; test: Cell cycle arrest in human M21 cells assessed as accumulation at sub-G1 phase at 2 times IC50 after 24 hrs by DAPI staining based flow cytometry relative to control; assay type: functional
Procedure, shortened: (§2)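 Flow cytometry in M21 cells seeded in six-well plates, allowed 24 h, then exposed 24 h to drug (2- or 5-fold IC50); DMSO 0.5% control. Trypsinized, PBS-washed, fixed in ice-cold EtOH, stained with 2 mg/mL DAPI in PBS; sub-G1, G0/G1, S and G2/M fractions measured on LSR II cytometer.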

[4] = test system: HT-29; test: Antiproliferative activity against human HT-29 cells after 48 hrs by SRB assay; assay type: functional, cell-based; settings: HT-29, 48 h; procedure, shortened: as §1
[5] = test system: M21; test: Cell cycle arrest in human M21 cells assessed as accumulation at G2/M phase at 2 times IC50 after 24 hrs by DAPI staining based flow cytometry relative to control; assay type: functional; procedure, shortened: as §2
[6] = test system: M21; test: Cell cycle arrest in human M21 cells assessed as accumulation at G0/G1 phase at 2 times IC50 after 24 hrs by DAPI staining based flow cytometry relative to control; assay type: functional; procedure, shortened: as §2
[7] = test system: M21; test: Cell cycle arrest in human M21 cells assessed as accumulation at S phase at 2 times IC50 after 24 hrs by DAPI staining based flow cytometry relative to control; assay type: functional; procedure, shortened: as §2
[8] = test system: MCF7; test: Antiproliferative activity against human MCF7 cells after 48 hrs by SRB assay; assay type: functional, cell-based; settings: MCF7, 48 h; procedure, shortened: as §1

Row | IC50 [2] [µM] | IC50 [4] [µM] | IC50 [8] [µM] | Structure (SMILES) | IC50 [1] [µM] | Activity [3] [%] | Activity [5] [%] | Activity [6] [%] | Activity [7] [%]
1 | 15 | 13 | 9.4 | CCCC(=O)Nc1cccc(S(=O)(=O)Oc2ccccc2C(C)C)c1 | 20 | 3 | 18.4 | 64.2 | 14.4
2 | 0.6 | 4.1 | 2.5 | O=C(CCl)Nc1ccc(S(=O)(=O)Oc2ccccc2I)cc1 | 3.9 | 0.3 | 12.1 | 71.1 | 16.5
3 | 3.8 | 6.2 | 5.2 | CC(C)c1ccccc1OS(=O)(=O)c1ccc(NC(=O)CCCCl)cc1 | 5.1 | 0.2 | 25.2 | 55.3 | 19.3
4 | 1 | 5.6 | 2.9 | CC(C)c1ccccc1OS(=O)(=O)c1ccc(NC(=O)CCl)cc1 | 3.9 | 0.1 | 21 | 60.9 | 18
5 | 6.3 | 6.4 | 5.3 | CCCCCC(=O)Nc1ccc(S(=O)(=O)Oc2ccccc2C(C)C)cc1 | 6.7 | 3.7 | 26.6 | 41.4 | 28.3
6 | 2.6 | 9.5 | 6.6 | CC(C)(C)C(=O)Nc1ccc(S(=O)(=O)Oc2ccccc2I)cc1 | 8.3 | 0 | 15.9 | 55 | 29.1
7 | 8.2 | 11 | 12 | CC(C)c1ccccc1OS(=O)(=O)c1cccc(NC(=O)CCCl)c1 | > 40 |  |  |  | 
8 | 4.9 | 14 | 8.6 | CC(C)C(=O)Nc1ccc(S(=O)(=O)Oc2ccccc2C(C)C)cc1 | 11 | 0.2 | 10.5 | 62 | 27.3
9 | 3.3 | 13 | 8.1 | CC(C)C(=O)Nc1ccc(S(=O)(=O)Oc2ccccc2I)cc1 | 13 | 0.2 | 14.2 | 62 | 23.6
10 | 12 | 9.1 | 6.3 | O=C(CCCCl)Nc1ccc(S(=O)(=O)Oc2ccccc2I)cc1 | 7.2 | 0.2 | 40.7 | 42 | 17.1
11 | 9.6 | 13 | 10 | CCCCCC(=O)Nc1ccc(S(=O)(=O)Oc2ccccc2I)cc1 | 11 | 0.2 | 44.3 | 42.6 | 12.9
12 | 11 | 19 | 12 | CCCCCC(=O)Nc1cccc(S(=O)(=O)Oc2ccccc2C(C)C)c1 | 11 | 1.5 | 13.5 | 69 | 16
13 | 16 | 16 | 13 | CC(C)C(=O)Nc1cccc(S(=O)(=O)Oc2ccccc2C(C)C)c1 | 17 | 0.1 | 32.5 | 54.5 | 12.9
14 | 12 | 22 | 14 | CCC(=O)Nc1cccc(S(=O)(=O)Oc2ccccc2C(C)C)c1 | 25 |  |  |  | 
15 | 21 | 27 | 21 | CC(=O)Nc1cccc(S(=O)(=O)Oc2ccccc2C(C)C)c1 | 31 |  |  |  | 
16 | 17 | 23 | 27 | CC(=O)Nc1ccc(S(=O)(=O)Oc2ccccc2I)cc1 | 27 |  |  |  | 

— ChEMBL document CHEMBL4270536, “Preparation, characterisation and biological evaluation of new N-phenyl amidobenzenesulfonates and N-phenyl ureidobenzenesulfonates inducing DNA double-strand breaks. Part 3. Modulation of ring A” (Eur J Med Chem, 2018)
